Some results are limits rather than exact numbers.

The values that follow come from ChEMBL document CHEMBL4425169 (ACS Med Chem Lett, 2016).

Data set [1] has as its target T1, Voltage-gated inwardly rectifying potassium channel KCNH2 (Homo sapiens, UniProt Q12809). Put plainly: Displacement of [35S]MK-499 from human ERG. On the technique in general: Displacement assays read how much labelled ligand stays bound in the presence of the test substance.
For data set [2], the target named is T1, Voltage-gated inwardly rectifying potassium channel KCNH2. Put plainly: Inhibition of human ERG after 6 mins by electrophysiological assay.
Data set [3] has as its system Rattus norvegicus. Put plainly: Diuretic activity in Sprague-Dawley rat at 3 mg/kg via oral gavage administered 30 mins prior to void induction by loading saline measured upto 4 hrs relative to vehicle treated control. It is filed as functional. The essentials: (§1)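 Acute 4 h study in Sprague-Dawley rats after oral dosing, n = 5 per group. Urine volume and sodium and potassium excretion were expressed as fold increase over vehicle-treated animals. Significance was tested versus vehicle (p < 0.05 or p < 0.01).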

The subject of data set [4] is Rattus norvegicus. Description: Natriuretic activity in Sprague-Dawley rat at 3 mg/kg via oral gavage administered 30 mins prior to void induction by loading saline measured upto 4 hrs relative to vehicle treated control. In kind it is functional. The essentials: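 Acute 4 h diuresis/natriuresis study in SD rats given a single oral dose, n = 5 per group. Urinary sodium output is expressed as fold increase over vehicle-treated animals, with significance tested against vehicle.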

Data set [5] deals with Rattus norvegicus. Description: Diuretic activity in Sprague-Dawley rat at 0.3 mg/kg via oral gavage administered 30 mins prior to void induction by loading saline measured upto 4 hrs relative to vehicle treated control. In kind it is functional. The method, boiled down: (§2)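 Acute rat diuresis model in male-unspecified Sprague-Dawley rats, single oral dose, urine collected over 4 h. Urine volume, sodium excretion and potassium excretion expressed as fold increase over vehicle-treated controls; n = 5 per group; significance tested against vehicle.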

For data set [6], the system named is Rattus norvegicus. Put plainly: Diuretic activity in Sprague-Dawley rat at 1 mg/kg via oral gavage administered 30 mins prior to void induction by loading saline measured upto 4 hrs relative to vehicle treated control. It is filed as functional. The method, boiled down: as §2
In data set [7] the test system is Rattus norvegicus. Description: Natriuretic activity in Sprague-Dawley rat at 0.3 mg/kg via oral gavage administered 30 mins prior to void induction by loading saline measured upto 4 hrs relative to vehicle treated control. It is filed as functional. The method, boiled down:
as §2

Data set [8] deals with Rattus norvegicus. Description: Natriuretic activity in Sprague-Dawley rat at 1 mg/kg via oral gavage administered 30 mins prior to void induction by loading saline measured upto 4 hrs relative to vehicle treated control. It is filed as functional. The essentials:
as §2

The subject of data set [9] is Rattus norvegicus. Description: Kaliuretic activity in Sprague-Dawley rat at 3 mg/kg via oral gavage administered 30 mins prior to void induction by loading saline measured upto 4 hrs relative to vehicle treated control. It is filed as functional. The essentials:
as §2

The test system of data set [10] is Rattus norvegicus. Description: Kaliuretic activity in Sprague-Dawley rat at 0.3 mg/kg via oral gavage administered 30 mins prior to void induction by loading saline measured upto 4 hrs relative to vehicle treated control. It is filed as functional. The method, boiled down: as §2
Data set [11] deals with Rattus norvegicus. Put plainly: Kaliuretic activity in Sprague-Dawley rat at 1 mg/kg via oral gavage administered 30 mins prior to void induction by loading saline measured upto 4 hrs relative to vehicle treated control. In kind it is functional. The essentials: as §2
Data set [12] can be described thus: Clearance in rat at 0.5 mg/kg, iv or 1 mg/kg, po. In kind it is ADME, organism-based. To be noted: in vivo.
Data set [13] is described as follows: Volume of distribution at steady state in rat at 0.5 mg/kg, iv or 1 mg/kg, po. In kind it is ADME, organism-based. To be noted: in vivo, read-out: Vdss.
The nature of data set [14]: Dose normalized AUC in rat at 1 mg/kg, po. It is filed as ADME, organism-based. To be noted: in vivo.
A short description of data set [15]: Half life in rat at 0.5 mg/kg, iv or 1 mg/kg, po. In kind it is ADME, organism-based. To be noted: in vivo.
Data set [16] in a line: Oral bioavailability in rat at 1 mg/kg. In kind it is ADME, organism-based. To be noted: in vivo.
Data set [17] deals with T2, ATP-sensitive inward rectifier potassium channel 1 (Homo sapiens, UniProt P48048).
T2 sequence (P48048 whole entry): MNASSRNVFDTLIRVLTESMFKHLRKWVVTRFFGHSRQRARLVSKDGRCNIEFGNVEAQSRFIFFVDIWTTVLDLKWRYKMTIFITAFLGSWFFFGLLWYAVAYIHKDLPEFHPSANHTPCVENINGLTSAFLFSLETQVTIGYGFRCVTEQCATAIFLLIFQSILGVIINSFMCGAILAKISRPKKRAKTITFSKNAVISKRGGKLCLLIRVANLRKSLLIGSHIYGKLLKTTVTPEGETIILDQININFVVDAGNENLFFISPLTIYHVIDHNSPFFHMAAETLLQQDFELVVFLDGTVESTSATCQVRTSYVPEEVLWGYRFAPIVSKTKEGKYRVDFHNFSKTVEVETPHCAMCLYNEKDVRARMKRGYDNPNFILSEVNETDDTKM
Description: Inhibition of ROMK (unknown origin) after 30 mins by 86Rb+ efflux assay.

The species named for data set [18] is Homo sapiens. Put plainly: Selectivity ratio of IC50 for human ERG to IC50 for ROMK (unknown origin).
Data set [19] concerns Rattus norvegicus. Description: Diuretic activity in Sprague-Dawley rat at 10 mg/kg via oral gavage administered 30 mins prior to void induction by loading saline measured upto 4 hrs relative to vehicle treated control. It is filed as functional. The essentials: as §1
In data set [20] the test system is Rattus norvegicus. Put plainly: Natriuretic activity in Sprague-Dawley rat at 10 mg/kg via oral gavage administered 30 mins prior to void induction by loading saline measured upto 4 hrs relative to vehicle treated control. In kind it is functional. The method, boiled down: as §1
A short description of data set [21]: Clearance in rat at 1 mg/kg, iv or 2 mg/kg, po. It is filed as ADME, organism-based. To be noted: in vivo. The essentials: (§3)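 Rats dosed once at 1 mg/kg IV and, separately, 2 mg/kg PO, with n = 3. Derived parameters were plasma clearance, Vdss, dose-normalized oral AUC (μM·h·kg/mg), half-life, and oral bioavailability (F%).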
Data set [22] in a line: Volume of distribution at steady state in rat at 1 mg/kg, iv or 2 mg/kg, po. It is filed as ADME, organism-based. To be noted: in vivo, read-out: Vdss. The method, boiled down: as §3
Data set [23] is described as follows: Dose normalized AUC in rat at 2 mg/kg, po. In kind it is ADME, organism-based. To be noted: in vivo. The method, boiled down: as §3
A short description of data set [24]: Oral bioavailability in rat at 2 mg/kg. In kind it is ADME, organism-based. To be noted: in vivo. The method, boiled down: as §3
Data set [25] in a line: Half life in rat at 1 mg/kg, iv or 2 mg/kg, po. To be noted: in vivo. It is filed as ADME, organism-based. The essentials: as §3
Data set [26] has as its target T2, ATP-sensitive inward rectifier potassium channel 1. Put plainly: Inhibition of ROMK (unknown origin) expressed in CHO cells after 6 mins by electrophysiological assay. It is filed as cell-based.
Data set [27] is filed under the species Homo sapiens. Put plainly: Selectivity ratio of IC50 for human ERG to IC50 for ROMK (unknown origin) expressed in CHO cells by electrophysiological assay. It is filed as cell-based. The method, boiled down:
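Both channels were tested in electrophysiology (EP) assays. The ratio is the hERG EP IC50 divided by the ROMK EP IC50.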

In data set [28] the test system is Rattus norvegicus. Put plainly: Kaliuretic activity in Sprague-Dawley rat administered via oral gavage 30 mins prior to void induction by loading saline measured upto 4 hrs relative to vehicle treated control. In kind it is functional. The method, boiled down:
as §1

Data set [29] relates to Rattus norvegicus. Description: Antihypertensive activity in spontaneously hypertensive rat assessed as reduction in systolic blood pressure at 25 mg/kg via oral gavage qd administered for 4 days measured on day 4 by telemetry (reference value: 2.5 +/- 2.2 mmHg). In kind it is functional.

T1 sequence (Q12809 whole entry): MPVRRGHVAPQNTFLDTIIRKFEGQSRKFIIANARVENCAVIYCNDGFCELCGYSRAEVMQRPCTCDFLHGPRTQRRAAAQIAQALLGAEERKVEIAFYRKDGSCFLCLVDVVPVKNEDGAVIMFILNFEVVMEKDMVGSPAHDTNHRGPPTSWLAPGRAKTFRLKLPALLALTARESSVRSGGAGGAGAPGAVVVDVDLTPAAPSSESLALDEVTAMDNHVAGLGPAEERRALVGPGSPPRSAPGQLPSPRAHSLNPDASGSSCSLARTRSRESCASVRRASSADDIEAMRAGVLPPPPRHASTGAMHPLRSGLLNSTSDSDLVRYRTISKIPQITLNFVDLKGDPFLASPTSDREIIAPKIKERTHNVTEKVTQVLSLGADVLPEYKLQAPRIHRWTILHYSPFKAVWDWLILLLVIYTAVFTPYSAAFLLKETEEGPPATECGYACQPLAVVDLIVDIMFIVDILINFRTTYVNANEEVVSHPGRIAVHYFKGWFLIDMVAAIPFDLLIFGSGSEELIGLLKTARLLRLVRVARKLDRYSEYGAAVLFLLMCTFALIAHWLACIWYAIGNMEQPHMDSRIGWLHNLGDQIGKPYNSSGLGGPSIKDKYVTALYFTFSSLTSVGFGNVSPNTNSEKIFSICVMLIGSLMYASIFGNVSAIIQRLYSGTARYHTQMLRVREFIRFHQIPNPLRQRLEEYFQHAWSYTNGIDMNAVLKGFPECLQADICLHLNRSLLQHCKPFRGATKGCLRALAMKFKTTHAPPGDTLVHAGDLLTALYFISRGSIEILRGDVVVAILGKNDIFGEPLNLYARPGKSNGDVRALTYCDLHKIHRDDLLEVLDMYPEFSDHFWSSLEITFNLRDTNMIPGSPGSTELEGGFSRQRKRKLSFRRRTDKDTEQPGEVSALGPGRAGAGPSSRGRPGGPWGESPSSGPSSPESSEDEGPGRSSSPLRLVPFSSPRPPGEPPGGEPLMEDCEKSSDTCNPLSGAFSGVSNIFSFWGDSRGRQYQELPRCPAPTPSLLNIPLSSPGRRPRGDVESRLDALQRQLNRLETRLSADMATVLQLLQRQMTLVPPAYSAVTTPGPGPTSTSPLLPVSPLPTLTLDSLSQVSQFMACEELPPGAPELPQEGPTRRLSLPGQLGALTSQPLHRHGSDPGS

As usually defined, the IC50 is the concentration that gives 50% inhibition. A higher IC50 goes with weaker potency in that assay. In general, half-life refers to the time needed for the level to fall by half in the phase considered. A low value points to fast loss. The bioavailability is the share of a dose that reaches the circulation, judged against a reference dose that is usually intravenous. Low values mean little systemic uptake, high ones much systemic uptake. In the case of `Cc1c([C@H](O)CN2CCN(C[C@@H](O)c3ccc4c(c3C)COC4=O)CC2)ccc2c1COC2=O`, the IC50 in [1] stood at 47 µM; in [2] it was 22 µM. Also, the “fold change (FC)” value in the data set with Rattus norvegicus [3] came out at 1.9; with Rattus norvegicus [4], 2.2; with Rattus norvegicus [5], 1.3; in the data set on Rattus norvegicus [6], 1.6; in the data set with Rattus norvegicus [7], 1.4; in the data set on Rattus norvegicus [8] it was 1.5. In addition, the “fold change (FC)” value in the data set with Rattus norvegicus [9] came to 0.9; in the data set with Rattus norvegicus [10] it was 1.1; in the data set with Rattus norvegicus [11], 1. The same compound had a clearance in [12] of 4.92 L/h/kg. The Vd in data set [13] was 5.8 L/kg. The AUC/dose in data set [14] came to 0.13 µM·kg·h/mg. The half-life in data set [15] is 51.6 min. Moreover, the bioavailability in data set [16] was 45%.
As to `Cc1c([C@H](O)CN2CCN(C[C@H](O)c3ccc4c(c3C)COC4=O)CC2)ccc2c1COC2=O`, the IC50 in data set [1] was 100 µM; in [2], over 30 µM. The “fold change (FC)” value with Rattus norvegicus [3] was 4.5; in the data set on Rattus norvegicus [4] it was 4.1; in the data set with Rattus norvegicus [6] it was 3.5; with Rattus norvegicus [8] it was 3.7; with Rattus norvegicus [9], 1.1; in the data set on Rattus norvegicus [11], 1.3. The same compound returned a clearance in [12] of 3.24 L/h/kg. Moreover, in data set [13], the Vd amounted to 4.5 L/kg. Moreover, in data set [14], the AUC/dose is 0.3 µM·kg·h/mg. In [15], this compound showed a half-life of 84 min. The same compound gave a bioavailability in data set [16] of 44%.
Take `Cc1c(CCN2CCN(CC(O)c3ccc4c(c3C)COC4=O)CC2)ccc2c1COC2=O` (centres undefined): the midpoint of inhibition in [17], the IC50, lay at 0.034 µM.
For `Cc1c(C(O)CN2CCN(C(=O)Cc3ccc(-n4cnnn4)cc3)CC2)ccc2c1COC2=O` (centres undefined), the IC50 amounted to 0.51 µM in [17] and 100 µM in data set [1]. Also, the Ratio IC50 in the data set filed under Homo sapiens [18] stood at 200.
As for `Cc1c(C(C)CN2CCN(C(=O)Cc3ccc(-n4cnnn4)cc3)CC2)ccc2c1COC2=O` (centres undefined), the IC50 in data set [17] came out at 0.16 µM; in data set [1], 60 µM. The Ratio IC50 in the data set listed under Homo sapiens [18] was determined as 380.
Compound `Cc1c(CCN2CCN(CCc3ccc4c(c3C)COC4=O)CC2)ccc2c1COC2=O` yielded a 50% inhibitory concentration (IC50) in [1] of 3 µM. In addition, the Ratio IC50 in the data set listed under Homo sapiens [18] came out at 39.
Consider `Cc1c(C(O)CN2CCN(CC(O)c3ccc4c(c3C)COC4=O)CC2)ccc2c1COC2=O` (centres undefined), for which the IC50 is 23 µM in data set [1] and 28 µM in data set [2]. For the same compound, the “fold change (FC)” value amounted to 6.7 in the data set with Rattus norvegicus [3], 6.8 with Rattus norvegicus [19], 9.4 in the data set with Rattus norvegicus [4] and 9.5 with Rattus norvegicus [20].
Consider `Cc1c(C(F)CN2CCN(C(=O)Cc3ccc(-n4cnnn4)cc3)CC2)ccc2c1COC2=O` (centres undefined), for which the IC50 in [17] is 0.069 µM; in [1] it was 68 µM. In addition, the Ratio IC50 in the data set listed under Homo sapiens [18] is 1000. The compound also returned a clearance in [21] of 3.48 L/h/kg. For the same compound, the Vd in [22] worked out at 1.4 L/kg. The AUC/dose in [23] worked out at 0.23 µM·h. The bioavailability in data set [24] worked out at 36%. For the same compound, the half-life in [25] is 21 min.
For `Cc1c(C(F)CN2CCN(CC(F)c3ccc4c(c3C)COC4=O)CC2)ccc2c1COC2=O` (centres undefined), the IC50 in [17] was 0.096 µM; in data set [1], 40 µM; in [26], 0.117 µM; in data set [2] it was over 90 µM. Also, the Ratio IC50 was 420 in the data set filed under Homo sapiens [18] and over 770 in the data set filed under Homo sapiens [27]. Besides, the “fold change (FC)” value in the data set on Rattus norvegicus [3] is given as 1.6; in the data set on Rattus norvegicus [19], 3; in the data set on Rattus norvegicus [4], 1.7; in the data set with Rattus norvegicus [20], 3.
As for `NS(=O)(=O)c1cc2c(cc1Cl)NCNS2(=O)=O` [HYDROCHLOROTHIAZIDE], the “fold change (FC)” value in the data set on Rattus norvegicus [28] was 2. Moreover, in the data set on Rattus norvegicus [29], the Activity was found to be 15 mmHg.
